Data as given in ChEMBL document CHEMBL2434867, “Synthesis and antioxidant activity of novel Mannich base of 1,3,4-oxadiazole derivatives possessing 1,4-benzodioxan” (Bioorg Med Chem, 2013).
Activity calls are given as the source filed them. The rule behind the calls is not given here.

Experiments:
[1] = system: Radical scavenging activity; experiment: Antioxidant activity assessed as DPPH free radical scavenging activity after 30 mins by spectrophotometric analysis; assay type: functional
Procedure, shortened: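 Serial dilutions of compound (100 to 3.125 µg/mL) mixed 1:1 with 0.2 mmol/L DPPH in ethanol; ethanol blank, BHT control. A515 read after 0.5 h at 25 °C; IC50 = concentration giving 50% DPPH scavenging; three replicates, mean ± SD.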

[2] = Antioxidant activity assessed as ferric ion reducing activity using ferric-TPTZ by measuring concentration of compound with antioxidant capacity equivalent to ferrous sulfate at 0.5 mmol/L by FRAP assay; assay type: functional
[3] = Antioxidant activity assessed as ABTS radical scavenging activity after 6 mins; assay type: functional
Liver = experiment: Antioxidant activity in KM mouse liver microsomes assessed as inhibition of lipid peroxidation after 60 mins; assay type: functional, Microsome; settings: for IC50: 1 h; for inhibition: Microsome
Procedure, shortened: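 Liver microsomes from adult male KM mice (8–12 weeks), protein by Bradford, used at 0.67 mg protein/mL with compounds at varying concentrations, 10 mM FeSO₄ and 0.1 mM ascorbic acid in 0.2 M potassium phosphate pH 7.4; 37 °C, 60 min. Stopped with 20% TCA plus 0.67% TBA, heated 100 °C 15 min, centrifuged; MDA-TBA read at 535 nm.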

[4] = Antioxidant activity against AAPH-induced DNA breakage in Escherichia coli pBR322 at 100 uM after 1 hr using ethidium bromide staining by agarose gel electrophoresis analysis; assay type: functional
Procedure, shortened: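 Plasmid pBR322 DNA (4 µg/mL final) exposed to AAPH (4 mM final) in phosphate buffer (8.1 mM Na₂HPO₄, 1.9 mM NaH₂PO₄, 10.0 mM EDTA), 25 µL total; samples and Trolox standard added at 100 µM in DMSO; 37 °C, 1 h. Strand breakage resolved on 1% agarose gel in Tris-acetate-EDTA, 60 V, 100 min.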

IC50 [1] [µM] | IC50 [3] [µM] | IC50 (Liver) [µM] | SMILES | Activity [2] [µM] | Activity [4] | inhibition (Liver)
47.8 | 9.95 |  | O=[N+]([O-])c1ccc(NCn2nc(-c3ccc4c(c3)OCCO4)oc2=S)cc1 | > 1000 |  | 
36.2 | 6.84 |  | S=c1oc(-c2ccc3c(c2)OCCO3)nn1CNc1ccc(Cl)c(Cl)c1 | 763 |  | 
22.4 | 5.28 |  | CCOc1ccccc1NCn1nc(-c2ccc3c(c2)OCCO3)oc1=S | 422 |  | 
30.5 | 7.23 |  | S=c1oc(-c2ccc3c(c2)OCCO3)nn1CNc1ccccc1Cl | 532 |  | 
19.6 | 2.92 | 110 | Fc1cc(NCn2nc(-c3ccc4c(c3)OCCO4)oc2=S)cc(F)c1F | 240 | Active | 
108 | 22.9 |  | CCCCCCCCCCCCCCCCNCn1nc(-c2ccc3c(c2)OCCO3)oc1=S | > 1000 |  | 
89.3 | 9.32 |  | FC(F)(F)c1cc(NCn2nc(-c3ccc4c(c3)OCCO4)oc2=S)cc(C(F)(F)F)c1 | > 1000 |  | 
36.1 | 12.7 |  | S=c1oc(-c2ccc3c(c2)OCCO3)nn1CNc1ccccc1Br | 440 |  | 
35.1 | 5.42 |  | S=c1oc(-c2ccc3c(c2)OCCO3)nn1CNc1cc(Cl)ccc1Cl | 899 |  | 
94.4 | 18.4 |  | S=c1oc(-c2ccc3c(c2)OCCO3)nn1CNC1CCCCC1 | > 1000 |  | 
32.6 | 5.14 |  | S=c1oc(-c2ccc3c(c2)OCCO3)nn1CNc1ccccc1 | 735 | Active | Active
29.3 | 6.48 |  | Fc1ccc(NCn2nc(-c3ccc4c(c3)OCCO4)oc2=S)cc1 | 300 |  | 
25.2 | 5.7 |  | Cc1ccc(NCn2nc(-c3ccc4c(c3)OCCO4)oc2=S)cc1 | 434 |  | 
43.5 | 8.71 |  | S=c1oc(-c2ccc3c(c2)OCCO3)nn1CNc1ccc(Cl)cc1Cl | 593 |  | 
63.9 | 10.6 |  | S=c1[nH]nc(-c2ccc3c(c2)OCCO3)o1 | 612 |  | 
71.3 | 14.7 |  | S=c1oc(-c2ccc3c(c2)OCCO3)nn1CNc1ccc(Br)cc1 | 531 |  | 
89.8 | 10.9 |  | S=c1[nH]nc(-c2ccccc2)o1 | > 1000 |  | 
47.8 | 10.9 |  | O=[N+]([O-])c1ccccc1NCn1nc(-c2ccc3c(c2)OCCO3)oc1=S | > 1000 | Active | Active

IC50 [1] [µM] | IC50 [3] [µM] | IC50 (Liver) [µM] | SMILES | Activity [2] [µM] | Activity [4] | inhibition (Liver)
28.6 | 6.3 |  | COc1ccccc1NCn1nc(-c2ccc3c(c2)OCCO3)oc1=S | 335 |  | 
68.3 | 9.22 |  | FC(F)(F)c1ccccc1NCn1nc(-c2ccc3c(c2)OCCO3)oc1=S | > 1000 |  | 
43.8 | 7.57 |  | Cc1cc(C(C)(C)C)c(O)c(C(C)(C)C)c1 [BUTYLATED HYDROXYTOLUENE] | 546 |  | 
30.2 | 6.19 | 183 | Cc1c(C)c2c(c(C)c1O)CCC(C)(C(=O)O)O2 (stereo not given) [TROLOX] | 294 |  | 
21.8 | 3.32 |  | Fc1cccc(F)c1NCn1nc(-c2ccc3c(c2)OCCO3)oc1=S | 268 | Active | Active
38.3 | 8.87 |  | O=[N+]([O-])c1cccc(NCn2nc(-c3ccc4c(c3)OCCO4)oc2=S)c1 | > 1000 | Active | Active
51 | 10.8 |  | S=c1oc(-c2ccc3c(c2)OCCO3)nn1CNc1cccc(Br)c1 | > 1000 |  | 
36.3 | 3.45 |  | Cc1ccccc1NCn1nc(-c2ccc3c(c2)OCCO3)oc1=S | 292 | Active | Active
31.3 | 7.27 |  | S=c1oc(-c2ccc3c(c2)OCCO3)nn1CNc1ccc(Cl)cc1 | 584 |  | 
35.6 | 6.62 |  | Fc1cccc(NCn2nc(-c3ccc4c(c3)OCCO4)oc2=S)c1 | 398 |  | 
83.4 | 8.66 |  | O=[N+]([O-])c1ccc(NCn2nc(-c3ccc4c(c3)OCCO4)oc2=S)c(Cl)c1 | > 1000 | Active | Active
35.5 | 7.62 |  | FC(F)(F)c1cccc(NCn2nc(-c3ccc4c(c3)OCCO4)oc2=S)c1 | > 1000 |  | 
37.3 | 6.39 |  | Fc1ccccc1NCn1nc(-c2ccc3c(c2)OCCO3)oc1=S | 522 |  | 
87.4 | 13.8 |  | COC(=O)c1ccc2c(c1)OCCO2 | > 1000 |  | 
35.9 | 6.41 |  | S=c1oc(-c2ccc3c(c2)OCCO3)nn1CNc1ccc(Br)cc1Br | > 1000 |  | 
31.8 | 5.83 |  | COc1ccc(NCn2nc(-c3ccc4c(c3)OCCO4)oc2=S)cc1 | 493 |  | 
22.8 | 6.22 |  | S=c1oc(-c2ccc3c(c2)OCCO3)nn1CNc1cccc(Cl)c1 | 846 |  | 
